From ChEMBL document CHEMBL5724801, “EUbOPEN Chemogenomics Library - Multiplex” (2024)
Where “and” joins values, the source holds several entries; their conditions need not be identical. Identical values can stand only once.

System: U2OS
Test: Multiplex assay against U2OS
Assay type: toxicity, cell-based
Details: human
Summary of the method: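 Live cells were stained at seeding with Hoechst33342, BioTracker Green Microtubule Cytoskeleton Dye, MitoTracker Red and Annexin V Alexa Fluor 680, then imaged on a CQ1 microscope at 37°C and 5% CO2 after compound addition. CellPathfinder machine-learning gating split cells into Hoechst high-intensity objects or normal cells. Normal cells were split into healthy, pyknosed or fragmented nuclei, and pyknosed cells into mitotic or apoptotic. Tubulin, mitochondrial-mass and membrane-permeability phenotypes are per cents of healthy-nucleus cells.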

[1] = 12 h, 1 µM, compound concentration 1 uM
[2] = 12 h, 10 µM, compound concentration 10 uM
[3] = 24 h, 1 µM, compound concentration 1 uM
[4] = 24 h, 10 µM, compound concentration 10 uM
[5] = 48 h, 1 µM, compound concentration 1 uM
[6] = 48 h, 10 µM, compound concentration 10 uM

CCn1c(-c2ccncc2)cc2c1CCNC2=O
Population Apoptotic (%) [1]: 53.12% and 58.33%
Population Fragmented Nuclei (%) [1]: 2.21% and 6.71%
Population Healthy Nuclei (%) [1]: 88.95% and 78.66%
Population Hoechst High Intensity Objects (%) [1]: 0%
Population Membrane Permeable-Phenotype (%) [1]: 0.93% and 4.65%
Population Mitochondria Different-Phenotype (%) [1]: 0.31% and 6.98%
Population Mitotic Cells (%) [1]: 46.88% and 41.67%
Population Normal (%) [1]: 100%
Population Pyknosed Nuclei (%) [1]: 8.84% and 14.63%
Population Tubulin-Different-Phenotype (%) [1]: 1.24% and 3.88%
Total Cell Count [1]: 362 and 164
Population Apoptotic (%) [2]: 43.94% and 36.59%
Population Fragmented Nuclei (%) [2]: 4.31% and 5.7%
Population Healthy Nuclei (%) [2]: 69.8% and 68.35%
Population Hoechst High Intensity Objects (%) [2]: 0%
Population Membrane Permeable-Phenotype (%) [2]: 3.93% and 8.33%
Population Mitochondria Different-Phenotype (%) [2]: 0% and 6.48%
Population Mitotic Cells (%) [2]: 56.06% and 63.41%
Population Normal (%) [2]: 100%
Population Pyknosed Nuclei (%) [2]: 25.88% and 25.95%
Population Tubulin-Different-Phenotype (%) [2]: 2.25% and 1.85%
Total Cell Count [2]: 255 and 158
Population Apoptotic (%) [3]: 59.26% and 60%
Population Fragmented Nuclei (%) [3]: 3.6% and 7.14%
Population Healthy Nuclei (%) [3]: 75.58% and 63.1%
Population Hoechst High Intensity Objects (%) [3]: 0%
Population Membrane Permeable-Phenotype (%) [3]: 1.02% and 6.6%
Population Mitochondria Different-Phenotype (%) [3]: 0% and 13.21%
Population Mitotic Cells (%) [3]: 40.74% and 40%
Population Normal (%) [3]: 100%
Population Pyknosed Nuclei (%) [3]: 20.82% and 29.76%
Population Tubulin-Different-Phenotype (%) [3]: 1.02% and 5.66%
Total Cell Count [3]: 389 and 168
Population Apoptotic (%) [4]: 46.96% and 46.84%
Population Fragmented Nuclei (%) [4]: 11.97% and 16.77%
Population Healthy Nuclei (%) [4]: 43.63% and 34.16%
Population Hoechst High Intensity Objects (%) [4]: 0%
Population Membrane Permeable-Phenotype (%) [4]: 1.77% and 9.09%
Population Mitochondria Different-Phenotype (%) [4]: 0% and 9.09%
Population Mitotic Cells (%) [4]: 53.04% and 53.16%
Population Normal (%) [4]: 100%
Population Pyknosed Nuclei (%) [4]: 44.4% and 49.07%
Population Tubulin-Different-Phenotype (%) [4]: 3.54% and 5.45%
Total Cell Count [4]: 259 and 161
Population Apoptotic (%) [5]: 67.24% and 64.84%
Population Fragmented Nuclei (%) [5]: 5.9% and 9.91%
Population Healthy Nuclei (%) [5]: 56.11% and 49.1%
Population Hoechst High Intensity Objects (%) [5]: 0%
Population Membrane Permeable-Phenotype (%) [5]: 3.5% and 6.42%
Population Mitochondria Different-Phenotype (%) [5]: 0% and 4.59%
Population Mitotic Cells (%) [5]: 32.76% and 35.16%
Population Normal (%) [5]: 100%
Population Pyknosed Nuclei (%) [5]: 37.99% and 40.99%
Population Tubulin-Different-Phenotype (%) [5]: 7.39% and 6.42%
Total Cell Count [5]: 458 and 222
Population Apoptotic (%) [6]: 66.29% and 76.67%
Population Fragmented Nuclei (%) [6]: 10.3% and 11.18%
Population Healthy Nuclei (%) [6]: 14.59% and 9.87%
Population Hoechst High Intensity Objects (%) [6]: 0% and 0.65%
Population Mitochondria Different-Phenotype (%) [6]: 0%
Population Mitotic Cells (%) [6]: 33.71% and 23.33%
Population Normal (%) [6]: 100% and 99.35%
Population Pyknosed Nuclei (%) [6]: 75.11% and 78.95%
Population Tubulin-Different-Phenotype (%) [6]: 23.53% and 26.67%
Total Cell Count [6]: 233 and 153

COC(=O)C1=C(C)NC(C)=C(C(=O)OC(C)C)C1c1cccc2nonc12 (configuration not stated) [ISRADIPINE]
Population Apoptotic (%) [1]: 29.03% and 12.5%
Population Fragmented Nuclei (%) [1]: 2.02% and 3.01%
Population Healthy Nuclei (%) [1]: 89.02% and 84.96%
Population Hoechst High Intensity Objects (%) [1]: 0%
Population Membrane Permeable-Phenotype (%) [1]: 0.97% and 0.88%
Population Mitochondria Different-Phenotype (%) [1]: 0% and 5.31%
Population Mitotic Cells (%) [1]: 70.97% and 87.5%
Population Normal (%) [1]: 100%
Population Pyknosed Nuclei (%) [1]: 8.96% and 12.03%
Population Tubulin-Different-Phenotype (%) [1]: 0.97% and 0.88%
Total Cell Count [1]: 346 and 133
Population Apoptotic (%) [2]: 38.64% and 25.81%
Population Healthy Nuclei (%) [2]: 87.43% and 71.74%
Population Hoechst High Intensity Objects (%) [2]: 0% and 13.21%
Population Membrane Permeable-Phenotype (%) [2]: 2.14% and 3.64%
Population Mitochondria Different-Phenotype (%) [2]: 0% and 13.33%
Population Mitotic Cells (%) [2]: 61.36% and 74.19%
Population Normal (%) [2]: 100% and 86.79%
Population Pyknosed Nuclei (%) [2]: 11.76% and 13.48%
Population Tubulin-Different-Phenotype (%) [2]: 3.67% and 1.21%
Total Cell Count [2]: 374 and 265
Population Apoptotic (%) [3]: 48.48% and 31.25%
Population Fragmented Nuclei (%) [3]: 1.75% and 1.23%
Population Healthy Nuclei (%) [3]: 91.03% and 88.89%
Population Hoechst High Intensity Objects (%) [3]: 0%
Population Membrane Permeable-Phenotype (%) [3]: 0.24% and 2.78%
Population Mitochondria Different-Phenotype (%) [3]: 0.24% and 4.86%
Population Mitotic Cells (%) [3]: 51.52% and 68.75%
Population Normal (%) [3]: 100%
Population Pyknosed Nuclei (%) [3]: 7.22% and 9.88%
Population Tubulin-Different-Phenotype (%) [3]: 0.72% and 0%
Total Cell Count [3]: 457 and 162
Population Apoptotic (%) [4]: 37.5% and 20.93%
Population Healthy Nuclei (%) [4]: 84.47% and 69.69%
Population Hoechst High Intensity Objects (%) [4]: 0% and 13.61%
Population Membrane Permeable-Phenotype (%) [4]: 0.69% and 3.95%
Population Mitotic Cells (%) [4]: 62.5% and 79.07%
Population Normal (%) [4]: 100% and 86.39%
Population Pyknosed Nuclei (%) [4]: 12.43% and 16.93%
Population Tubulin-Different-Phenotype (%) [4]: 3.22% and 0%
Total Cell Count [4]: 515 and 294
Population Apoptotic (%) [5]: 41.54% and 54.55%
Population Fragmented Nuclei (%) [5]: 2.53% and 3.11%
Population Healthy Nuclei (%) [5]: 89.63% and 84.05%
Population Hoechst High Intensity Objects (%) [5]: 0%
Population Membrane Permeable-Phenotype (%) [5]: 1.35% and 1.39%
Population Mitochondria Different-Phenotype (%) [5]: 0.27% and 4.17%
Population Mitotic Cells (%) [5]: 58.46% and 45.45%
Population Normal (%) [5]: 100%
Population Pyknosed Nuclei (%) [5]: 7.84% and 12.84%
Population Tubulin-Different-Phenotype (%) [5]: 1.35% and 0%
Population Apoptotic (%) [6]: 50.83% and 53.45%
Population Fragmented Nuclei (%) [6]: 3.44% and 6.67%
Population Healthy Nuclei (%) [6]: 82.35% and 75.76%
Population Hoechst High Intensity Objects (%) [6]: 0% and 9.34%
Population Membrane Permeable-Phenotype (%) [6]: 1.58% and 4.4%
Population Mitochondria Different-Phenotype (%) [6]: 0.14% and 6.4%
Population Mitotic Cells (%) [6]: 49.17% and 46.55%
Population Normal (%) [6]: 100% and 90.66%
Population Pyknosed Nuclei (%) [6]: 14.22% and 17.58%
Population Tubulin-Different-Phenotype (%) [6]: 2.73% and 2.8%
Total Cell Count [6]: 844 and 364
